Data as given in ChEMBL document CHEMBL3769392, “Synthesis, antiproliferative activities, and computational evaluation of novel isocoumarin and 3,4-dihydroisocoumarin derivatives” (Eur J Med Chem, 2016).
Values after ≈ are worked out from the molar mass of the structure shown.

Columns and labels:
[1] = system: NCI-H460; assay: Selectivity index, ratio of GI50 for human HaCaT cells to GI50 for human NCI-H460 cells; format: functional
[2] = system: HaCaT; assay: Selectivity index, ratio of GI50 for human HaCaT cells to GI50 for human PC3 cells; format: functional
[3] = system: MCF7; assay: Antiproliferative activity against human MCF7 cells after 48 hrs by SRB assay; format: functional; settings: MCF7, 48 h
Procedure, shortened: (§1)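 Cells kept in RPMI 1640 with 5% FBS and 1% penicillin/streptomycin at 37 °C, 5% CO2, and used at passages 5–12. Seeded at 3 to 5 x 10^4 cells/mL and exposed 48 h to 0.25, 2.5, 25 and 250 µg/mL in DMSO/RPMI (final DMSO ≤ 0.25%). Doxorubicin 0.025–25 µg/mL served as positive control. Fixed with 50% TCA at T0 and at endpoint, SRB protein read at 540 nm. Growth was T0-corrected and GI50 taken by non-linear regression.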

[4] = system: NCI-H460; assay: Antiproliferative activity against human NCI-H460 cells after 48 hrs by SRB assay; format: functional; settings: NCI-H460, 48 h; procedure, shortened: as §1
[5] = system: HaCaT; assay: Selectivity index, ratio of GI50 for human HaCaT cells to GI50 for human U251 cells; format: functional
[6] = system: U-251; assay: Antiproliferative activity against human U251 cells after 48 hrs by SRB assay; format: functional; settings: U-251, 48 h; procedure, shortened: as §1
[7] = system: HaCaT; assay: Selectivity index, ratio of GI50 for human HaCaT cells to GI50 for human MCF7 cells; format: functional
[8] = Antiproliferative activity against human PC3 cells after 48 hrs by SRB assay; format: functional; settings: PC-3, 48 h; procedure, shortened: as §1
[9] = system: HaCaT; assay: Selectivity index, ratio of GI50 for human HaCaT cells to GI50 for human NCI-ADR-RES cells; format: functional
[10] = system: HaCaT; assay: Selectivity index, ratio of GI50 for human HaCaT cells to GI50 for human 786-0 cells; format: functional
[11] = system: HT-29; assay: Antiproliferative activity against human HT-29 cells after 48 hrs by SRB assay; format: functional; settings: HT-29, 48 h; procedure, shortened: as §1
[12] = system: HaCaT; assay: Selectivity index, ratio of GI50 for human HaCaT cells to GI50 for human HT-29 cells; format: functional
[13] = Antiproliferative activity against human NCI-ADR-RES cells after 48 hrs by SRB assay; format: functional; procedure, shortened: as §1
[14] = system: 786-0; assay: Antiproliferative activity against human 786-0 cells after 48 hrs by SRB assay; format: functional; settings: 786-0, 48 h; procedure, shortened: as §1
[15] = Cytotoxicity against human HaCaT cells after 48 hrs by SRB assay; format: cell-based; procedure, shortened: as §1

Compound	RatioGI50 [1]	RatioGI50 [2]	GI50 [3] [µg/mL]	GI50 [4] [µg/mL]	RatioGI50 [5]	GI50 [6] [µg/mL]	RatioGI50 [7]	GI50 [8] [µg/mL]	RatioGI50 [9]	RatioGI50 [10]	GI50 [11] [µg/mL]	RatioGI50 [12]	GI50 [13] [µg/mL]	GI50 [14] [µg/mL]	GI50 at 48 h [15] [µg/mL]
COc1ccc2cc(COCCCc3cccnc3)oc(=O)c2c1	0.89	1.05	26.5 (≈ 81.4 µM)	29.6 (≈ 91 µM)	0.92	28.5 (≈ 87.6 µM)	0.99	25 (≈ 76.8 µM)	0.94	0.92	25.8 (≈ 79.3 µM)	1.02	28 (≈ 86.1 µM)	28.6 (≈ 87.9 µM)	26.2 (≈ 80.5 µM)
COc1ccc2cc(CCCOCCCc3cccnc3)oc(=O)c2c1	1.07	1.03	23.8 (≈ 67.3 µM)	25.2 (≈ 71.3 µM)	1.03	26.3 (≈ 74.4 µM)	1.13	26.3 (≈ 74.4 µM)	1.4	0.94	25 (≈ 70.7 µM)	1.08	19.3 (≈ 54.6 µM)	28.7 (≈ 81.2 µM)	27 (≈ 76.4 µM)
CCCCCOCCCc1cc2ccc(OC)cc2c(=O)o1	0.17	0.69	6 (≈ 19.7 µM)	32 (≈ 105 µM)	0.28	19.4 (≈ 63.7 µM)	0.92	8 (≈ 26.3 µM)	0.74	0.22	28.3 (≈ 93 µM)	0.19	7.4 (≈ 24.3 µM)	25.5 (≈ 83.8 µM)	5.5 (≈ 18.1 µM)
COc1ccc2cc(CCCSc3nnnn3-c3ccccc3)oc(=O)c2c1	–	>1.73	45.7 (≈ 116 µM)	≥ 250	>5.77	43.3 (≈ 110 µM)	>5.47	144 (≈ 366 µM)	–	>4.89	≥ 250	–	≥ 250	51.1 (≈ 130 µM)	≥ 250
COc1ccc2cc(CO)oc(=O)c2c1	1.44	2.73	32.6 (≈ 158 µM)	93.2 (≈ 452 µM)	0.8	167 (≈ 811 µM)	4.12	49.2 (≈ 239 µM)	0.84	3.57	80.3 (≈ 389 µM)	1.67	160 (≈ 778 µM)	37.6 (≈ 182 µM)	134 (≈ 652 µM)
O=c1oc(CO)cc2ccccc12	–	1.88	89.3 (≈ 507 µM)	≥ 250	–	≥ 250	2.49	118 (≈ 669 µM)	–	–	168 (≈ 956 µM)	1.32	≥ 250	≥ 250	222 (≈ 1260 µM)
COc1ccc2cc(CCCn3nnnc3-c3ccccc3)oc(=O)c2c1	–	>1.39	75.2 (≈ 208 µM)	≥ 250	>3.71	67.4 (≈ 186 µM)	>3.32	180 (≈ 496 µM)	–	>1.12	≥ 250	–	≥ 250	224 (≈ 619 µM)	≥ 250
COc1ccc2cc(CCCO)oc(=O)c2c1	1	1.12	25.8 (≈ 110 µM)	29.1 (≈ 124 µM)	1	28.9 (≈ 123 µM)	1.12	25.9 (≈ 111 µM)	1.03	1.08	29.1 (≈ 124 µM)	1	28.1 (≈ 120 µM)	26.9 (≈ 115 µM)	29 (≈ 124 µM)
CCCCCOCCCC1Cc2ccc(OC)cc2C(=O)O1 (racemic)	0.96	1.09	32.3 (≈ 105 µM)	33.7 (≈ 110 µM)	1	32.2 (≈ 105 µM)	1	29.5 (≈ 96.3 µM)	0.76	1.01	43.5 (≈ 142 µM)	0.74	42.3 (≈ 138 µM)	31.9 (≈ 104 µM)	32.3 (≈ 105 µM)
COc1ccc2c(c1)C(=O)OC(CO)C2 (racemic)	–	>1.43	250 (≈ 1200 µM)	≥ 250	–	≥ 250	>1	175 (≈ 842 µM)	–	–	≥ 250	–	≥ 250	≥ 250	≥ 250
COc1ccc2c(c1)C(=O)OC(CCCSc1nnnn1-c1ccccc1)C2 (racemic)	–	>5.54	18.6 (≈ 46.9 µM)	≥ 250	–	≥ 250	>13.44	45.1 (≈ 114 µM)	>1.89	–	13.7 (≈ 34.6 µM)	>18.25	132 (≈ 333 µM)	≥ 250	≥ 250
COc1ccc2c(c1)C(=O)OC(CCCn1nnnc1-c1ccccc1)C2 (racemic)	>1.19	> 10.5	28.2 (≈ 77.4 µM)	211 (≈ 578 µM)	>2.29	226 (≈ 621 µM)	>8.87	23.9 (≈ 65.6 µM)	>1.76	–	31.2 (≈ 85.6 µM)	>8.01	142 (≈ 390 µM)	≥ 250	≥ 250
O=C1OC(CO)Cc2ccccc21 (racemic)	–	–	0.66 (≈ 3.7 µM)	≥ 250	–	≥ 250	>378.79	≥ 250	–	–	≥ 250	–	≥ 250	≥ 250	≥ 250
COc1ccc2c(c1)C(=O)OC(CCCO)C2 (racemic)	0.96	1.84	80.8 (≈ 342 µM)	136 (≈ 574 µM)	0.97	135 (≈ 571 µM)	1.12	70.7 (≈ 299 µM)	1.4	1.28	132 (≈ 559 µM)	0.99	93.3 (≈ 395 µM)	102 (≈ 430 µM)	130 (≈ 551 µM)
COc1cccc2c1C(=O)c1c(O)c3c(c(O)c1C2=O)C[C@@](O)(C(=O)CO)C[C@@H]3O[C@H]1C[C@H](N)[C@H](O)[C@H](C)O1 [DOXORUBICIN]	–	–	< 0.025	< 0.025	–	< 0.025	–	0.085 (≈ 0.156 µM)	–	–	0.13 (≈ 0.239 µM)	–	0.14 (≈ 0.258 µM)	0.025 (≈ 0.046 µM)	< 0.025
